Published values of several laboratories.
Protocols differ between the studies behind these lines.
Read-out: binding
Pah: Phenylalanine-4-hydroxylase (Pah, Rattus norvegicus, UniProt P04176)
VHL: von Hippel-Lindau disease tumor suppressor (VHL, Homo sapiens, UniProt P40337)

| SMILES | target | technique | pH | setting | Kd [µM] |
| --- | --- | --- | --- | --- | --- |
| CC(C)C[C@H](N)C(=O)O | Pah | fluorescence | pH 7.5 |  | 93000 |
| Cc1cc2nc3c(=O)[nH]c(=O)nc-3n(C[C@H](O)[C@H](O)[C@H](O)COP(=O)(O)OP(=O)(O)OC[C@H]3O[C@@H](n4cnc5c(N)ncnc54)[C@H](O)[C@@H]3O)c2cc1C | Nuclear receptor coactivator 3 (Homo sapiens, UniProt Q9Y6Q9) |  |  | lysate | 0.015 |
| Cc1cc(Nc2cc3ncccc3c(N[C@@H]3C[C@H]4CC[C@@H](C3)N4CCC#N)n2)n[nH]1 | Cyclin-dependent kinase 4, with cyclin D3 (CDK4, Homo sapiens, UniProt P11802) | competition with immobilised ligand |  |  | 0.028 |
| N[C@H](Cc1ccccc1)C(=O)O | Pah | fluorescence | pH 7.5 |  | 8400 |
| Nc1ncnc2c1ncn2[C@@H]1O[C@H](CSCC[C@H](N)C(=O)O)[C@@H](O)[C@H]1O | mdh (Escherichia coli, UniProt P61889, del14-14/del9-10/V5N) | ITC |  |  | 13.3 |
| Nc1ncnc2c1ncn2[C@@H]1O[C@H](COP(=O)(O)O)[C@@H](OP(=O)(O)O)[C@H]1O | Sulfotransferase 2A1 (SULT2A1, Homo sapiens, UniProt Q06520) | fluorescence |  |  | 0.55 |
| c1cncc(-c2cccc(Nc3nccc(NC4CCCCC4)n3)c2)c1 | Ribosomal protein S6 kinase alpha-1, N-terminal kinase domain (RPS6KA1, Homo sapiens, UniProt Q15418) | competition with immobilised ligand |  |  | 4.4 |
| Cc1cnc(-c2ccc(-c3ccc(NC(=O)Nc4c(F)cc(F)cc4F)cc3F)c3c2C(=O)NC3)[nH]1 | Serine/threonine-protein kinase 3 (STK3, Homo sapiens, UniProt Q13188) | competition with immobilised ligand |  |  | 0.0039 |
| CCCC[C@H](N)C(=O)O | Pah | fluorescence | pH 7.5 |  | 17000 |
| COCCOc1cc(-c2scnc2C)ccc1CNC(=O)[C@@H]1C[C@@H](O)CN1C(=O)[C@@H](NC(=O)C1(F)CC1)C(C)(C)C | VHL | SPR |  |  | 0.062 |
| O=C(O)c1cccc(NC(=S)NC(=O)c2ccc3ccccc3c2)c1 | Stromal cell-derived factor 1 (CXCL12, Homo sapiens, UniProt P48061) | NMR |  |  | 64 |
| C=C(C)[C@@H]1CC[C@]2(C)CC[C@]3(C)[C@H](CC[C@@H]4[C@@]5(C)CC[C@H](O)C(C)(C)[C@@H]5CC[C@]43C)[C@@H]12 | GTPase KRas (KRAS, Homo sapiens, UniProt P01116) | ITC |  |  | 0.33 |
| Cc1ncsc1-c1ccc(CNC(=O)[C@@H]2C[C@@H](O)CN2C(=O)[C@@H](NC(=O)C2(F)CC2)C(C)(C)C)c(OCCOc2ccc(CN3CCN(c4cc(-c5ccccc5O)nnc4N)CC3)cc2)c1 | VHL | SPR |  |  | 0.25 |
